A selection: hits, their analogues and other compounds. The true share with any hit is near 0.79%.
bIAP inh – bovine intestinal alkaline phosphatase inhibitors, primary screen, selectivity assay for TNAP inhibitor project, biochemical, bovine IAP, CDP-star luminescence. inhibition, % at 20 µM. 190,000 tested, under 10 active. purified bovine IAP, 30 min. alkaline phosphatase, intestinal [Bos taurus];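 active = over 50% inhibition of intestinal alkaline phosphatase at 20 µM in the single-dose screen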
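Assay system: bovine IAP enzyme; medium: DEA buffer 100 mM, pH 9.8, with MgCl2 1.0 mM, ZnCl2 0.02 mM; doses: 20 µM single dose; incubation: enzyme reaction for 30 min at room temperature; detection: CDP-star luminescence signal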
hIAP block – human IAP inhibitors, primary screen, biochemical, luminescence, uHTS; actives 0.12% (n = 330,000); Intestinal-type alkaline phosphatase (Homo sapiens), P09923; AID 2544, 2010; purified IAP, CDP-Star luminescence, 30 min; inhibition, % at 10 µM;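 active = inhibition reaching a set limit with compound at 10 µM in the primary screen, cut at about 35% in these data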;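 note: plate controls were DMSO wells with enzyme for no effect and no-enzyme buffer wells for full effect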
Target sequence (P09923 whole entry, looked up): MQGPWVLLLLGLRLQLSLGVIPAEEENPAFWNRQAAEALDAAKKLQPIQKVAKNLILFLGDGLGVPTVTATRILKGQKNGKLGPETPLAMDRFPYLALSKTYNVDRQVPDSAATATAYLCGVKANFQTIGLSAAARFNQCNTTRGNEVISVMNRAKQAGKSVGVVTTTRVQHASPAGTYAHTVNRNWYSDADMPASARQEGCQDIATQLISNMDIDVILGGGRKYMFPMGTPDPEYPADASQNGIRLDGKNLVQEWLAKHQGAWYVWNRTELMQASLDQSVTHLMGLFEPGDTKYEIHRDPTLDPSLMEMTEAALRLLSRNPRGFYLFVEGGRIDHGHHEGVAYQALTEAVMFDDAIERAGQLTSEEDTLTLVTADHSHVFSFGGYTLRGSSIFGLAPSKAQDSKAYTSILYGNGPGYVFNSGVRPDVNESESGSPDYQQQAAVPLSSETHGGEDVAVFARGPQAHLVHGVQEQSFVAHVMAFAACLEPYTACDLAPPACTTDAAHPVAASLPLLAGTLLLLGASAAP
hIAP act – human IAP activators, primary screen, biochemical, luminescence, uHTS. actives 0.16% (n = 330,000). purified human IAP, CDP-Star luminescence, 30 min; active compounds read high; 1 = vehicle-only enzyme, 0 = enzyme-free background. AID 2524, 2010. activation factor at 10 µM. Intestinal-type alkaline phosphatase (Homo sapiens), P09923;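 active = activation factor of the enzyme at least 2-fold when tested at 20 µM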
mIAP activ – activators of mouse IAP, primary screen, biochemical, luminescence, uHTS; intestinal alkaline phosphatase [Mus musculus]; muIAP, CDP-Star luminescence, 30 min; active compounds read high; 1 = vehicle-only enzyme signal, 0 = enzyme-free wells; activation factor at 10 µM; actives 0.24% (n = 330,000); AID 2805, 2010;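 active = activation factor of at least 2 at 20 µM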
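Assay system: mouse IAP enzyme; reagent: chemiluminescent substrate CDP-Star; dosing: test compounds delivered from DMSO solution; schedule: 30 min at room temperature; measured by: luminescence from enzymatic CDP-Star hydrolysis; controls: DMSO-only wells and no-enzyme negative control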
mIAP block – inhibitors of mouse IAP, primary screen, biochemical, luminescence, uHTS | purified mouse IAP, CDP-Star luminescence, 30 min | inhibition, % at 10 µM | actives 0.2% (n = 330,000) | AID 2806, 2010;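 active = inhibition of at least 40% at 10 µM in the primary screen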;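 note: plate controls were DMSO with enzyme for no effect and no enzyme wells for full effect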
bIAP activator – bovine intestinal alkaline phosphatase activators, primary screen, biochemical, bovine IAP, CDP-star luminescence. alkaline phosphatase, intestinal [Bos taurus]. purified bovine IAP, 30 min; active compounds read high; fold of DMSO-control signal, blank-subtracted. activation factor at 20 µM. actives 0.17% (n = 200,000);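 active = activation factor of 2 or more at 20 µM, a signal rise over negative controls twice the positive control's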
hIAP act conf – human IAP activators, confirmation, biochemical, luminescence, single concentration, uHTS hits; activation (%Activity, negative = activation), % at 8.3 µM; AID 434926, 2010; purified IAP, CDP-Star luminescence, 30 min; active compounds read low; shares compounds with hIAP act; actives 10% (n = 880);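 active = at least twofold enzyme activation in any of six single-dose repeats, which the averaged readout prints as negative percent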
Numbers without * were called inactive.

Screening Cc1cc(N(C)/N=C/c2ccccc2O)nc(-c2ccccc2O)n1 returned bIAP inh -23, hIAP block -130, hIAP act 2.3*, mIAP activ 1.1, mIAP block -11, bIAP activator 1.2 and hIAP act conf -37.
Cc1ccsc1/C=N/Nc1ncnc2nc[nH]c12 was read as bIAP inh -24, hIAP block -126, hIAP act 2.3*, mIAP activ 0.97, mIAP block 3, bIAP activator 1.2 and hIAP act conf -11.
`Cc1ccc(C)c(NC(=O)CC2Oc3ccccc3NC2=O)c1` (stereo unspecified) gave hIAP block 11, hIAP act 0.89, mIAP activ 0.97 and mIAP block 3.
Screening Cc1cccn2c(=O)c3cc(C(=O)N4COCC4(C)C)n(Cc4ccccc4)c3nc12 returned hIAP block -19, hIAP act 1.2, mIAP activ 1.2 and mIAP block -17.
`CCC(OC(=O)C1=Cc2ccccc2OC1)C(=O)NC1CCCC1` (stereo unspecified) gave bIAP inh 9, hIAP block 66*, hIAP act 0.34, mIAP activ 0.97, mIAP block 3, bIAP activator 0.9 and hIAP act conf -53*.
CCCCNC(=O)NS(=O)(=O)c1ccc(NC(=O)C(NC(N)=O)C(C)CC)cc1 (stereo unspecified) was read as hIAP block -23, hIAP act 1.2, mIAP activ 1.1 and mIAP block -6.
Screening CCCCCCC(C)OC(=O)c1ccccc1C(=O)O (stereo unspecified) returned hIAP block 2, hIAP act 0.98, mIAP activ 1.1 and mIAP block -6.
For CC(C)Oc1ccc(CNC(=S)Nc2ccccc2)cc1Cl the results were hIAP block -30, hIAP act 1.3, mIAP activ 1.9 and mIAP block -86.
For CCOc1c(Br)cc(/C=C(\C#N)C(=O)NC2CC2)cc1OC the results were hIAP block 41*, hIAP act 0.59, mIAP activ 0.99, mIAP block 1 and hIAP act conf 5.
`O=C(NN=Cc1ccc(F)cc1)c1ccccc1NS(=O)(=O)c1cccs1` gave hIAP block -6, hIAP act 1.1, mIAP activ 1 and mIAP block 0.
For O=C(CNC(=S)N(CCCN1CCOCC1)Cc1cccs1)NCc1ccc(Cl)cc1 the results were hIAP block -186, hIAP act 2.9*, mIAP activ 1.1, mIAP block -8 and hIAP act conf -51.
COc1ccc(C2c3c(-c4ccccc4O)n[nH]c3C(=O)N2Cc2ccco2)cc1 (stereo unspecified) was read as hIAP block -123, hIAP act 2.2*, mIAP activ 0.95, mIAP block 5 and hIAP act conf -73.
For CCN(CC)c1ccc(S(=O)(=O)N2CCOCC2)cc1NC(=O)CNCc1ccccc1 the results were hIAP block -26, hIAP act 1.3, mIAP activ 1.1 and mIAP block -11.
`CCOc1cccc(-c2nc(C(N)=O)c3[nH]c(=O)n(-c4cccc(Cl)c4)c3n2)c1O` gave bIAP inh -13, hIAP block -296, hIAP act 4*, mIAP activ 0.8, mIAP block 20, bIAP activator 1.1 and hIAP act conf -75*.
Screening O=C(CCNS(=O)(=O)c1ccccc1C(F)(F)F)NNC(=O)c1csc(N2CCOCC2)n1 returned hIAP block -107, hIAP act 2.1*, mIAP activ 0.79, mIAP block 21 and hIAP act conf 0.
Screening CC(=O)Nc1nnc(SCC(=O)Nc2nc(C)cs2)s1 returned hIAP block -16, hIAP act 1.2, mIAP activ 0.9 and mIAP block 10.

Source: PubChem BioAssay (Sanford-Burnham Center for Chemical Genomics)
